Data set [1] is filed under the species Mus musculus. Description: Mutation read through activity at premature termination codon TGA-containing mouse dystrophin gene exon 23 nucleotide sequence expressed in African green monkey COS7 cells assessed as ratio of luciferase activity to beta-galactosidase activity at 200 uM after 48 hrs by dual luciferase reporter gene assay relative to control. The format is cell-based. The essentials: (§1)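 COS-7 cells carrying a dual-reporter plasmid (β-galactosidase and luciferase genes joined by a TGA-containing stop sequence). Compounds were tested at 200 μM; the dose-dependent series ran 10–200 μM. Activity is reported as a ratio relative to D-MEM control, as mean ± SD, n = 3.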
A general note: Reporter assays use an easily measured gene product as a stand-in for the process of interest.

The next data set deals with COS-7. Description: Cytotoxicity against African green monkey COS7 cells assessed as reduction in cell viability at 200 uM after 48 hrs by WST1 assay. To be noted: chlorocebus aethiops, cos-7, 48 h. The format is cell-based. Background: Tetrazolium dyes change colour on reduction, which living cells bring about.
A further data set relates to NHDF. As to the kind of experiment: Cytotoxicity against HDF assessed as reduction in cell viability at 200 uM after 48 hrs by WST1 assay. The data set is classed as cell-based. To be noted: human.
The test system of data set [2] is Mus musculus. As to the kind of experiment: Mutation read through activity in READ mouse on C57/BL6 background expressing premature termination codon TGA-containing mouse dystrophin gene exon 23 nucleotide sequence gene exon 23 assessed as ratio of luciferase activity to beta-galactosidase activity at 1 mg/20g body weight, sc administered daily for 7 days measured post last dose by dual luciferase reporter gene assay relative to control. The format is functional. The essentials:
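READ mice carry a dual reporter split by a PTC. Subcutaneous injection into the abdominal region at 1 mg in 0.2 mL saline per 20 g body weight, daily for 7 days. Negative control: saline. Positive control: arbekacin. Readthrough reported as mean ± SD.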

The species entered for data set [3] is Mus musculus. As to the kind of experiment: Mutation read through activity at premature termination codon TAA-containing mouse dystrophin gene exon 23 nucleotide sequence expressed in African green monkey COS7 cells assessed as ratio of luciferase activity to beta-galactosidase activity at 200 uM after 48 hrs by dual luciferase reporter gene assay relative to control. The data set is classed as cell-based.

For data set [4], the species on record is Mus musculus. Description: Mutation read through activity at premature termination codon TAG-containing mouse dystrophin gene exon 23 nucleotide sequence expressed in African green monkey COS7 cells assessed as ratio of luciferase activity to beta-galactosidase activity at 200 uM after 48 hrs by dual luciferase reporter gene assay relative to control. The data set is classed as cell-based.

Data set [5] deals with Mus musculus. Description: Acute toxicity in B10 mouse assessed as change in body weight at 10 mg/day/20g body weight, sc for 14 days and measured on 1 to 7 and 14 days. The data set is classed as organism-based. To be noted: in vivo, 336 h. In short, it runs like this:
(§2)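 Single subcutaneous injection into the abdominal region of B10 mice at 10 mg day–1 20 g–1 body weight, given only once. Body weight tracked over 2 weeks. Treated group n = 4; saline-injected B10 mice (n = 3) served as controls.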

The species named for data set [6] is Mus musculus. Description: Mutation read through activity at premature termination codon TGA-containing mouse dystrophin gene exon 23 nucleotide sequence expressed in African green monkey COS7 cells assessed as ratio of luciferase activity to beta-galactosidase activity after 48 hrs by dual luciferase reporter gene assay relative to control. The data set is classed as cell-based. The essentials: as §1

Another data set has as its target T1, Liver carboxylesterase (Sus scrofa, UniProt Q29550).
T1 sequence (Q29550 whole entry): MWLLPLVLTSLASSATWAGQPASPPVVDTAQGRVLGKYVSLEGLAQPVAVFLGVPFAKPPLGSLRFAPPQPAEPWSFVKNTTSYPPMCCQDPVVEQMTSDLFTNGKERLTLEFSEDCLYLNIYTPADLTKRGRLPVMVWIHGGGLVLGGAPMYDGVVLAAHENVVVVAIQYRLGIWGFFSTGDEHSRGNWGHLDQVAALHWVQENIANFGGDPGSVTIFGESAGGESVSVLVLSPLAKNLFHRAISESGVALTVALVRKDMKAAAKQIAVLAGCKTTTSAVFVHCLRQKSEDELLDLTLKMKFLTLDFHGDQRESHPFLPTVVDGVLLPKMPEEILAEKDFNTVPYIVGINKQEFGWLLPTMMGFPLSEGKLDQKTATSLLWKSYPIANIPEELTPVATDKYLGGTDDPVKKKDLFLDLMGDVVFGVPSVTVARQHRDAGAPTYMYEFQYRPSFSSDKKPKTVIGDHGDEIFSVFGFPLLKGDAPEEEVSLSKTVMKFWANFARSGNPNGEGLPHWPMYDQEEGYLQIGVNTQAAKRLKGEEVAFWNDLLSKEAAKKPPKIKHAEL
Description: Prodrug conversion assessed as porcine liver esterase-mediated TCP-126 formation at 2 mM up to 6 hrs by RP-HPLC method. The format is ADME. To be noted: pig, isolated protein, 2000 µM, TDE = time-dependent effect. In short, it runs like this: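 Incubated with porcine liver esterase (110 units/mL) in 100 mM phosphate buffer, pH 7.4, at 37 °C. Reaction mixtures were analysed by RP-HPLC over time for conversion to the parent compound. The new metabolite peak was collected and identified by high-resolution MS.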

Data set [7] deals with Mus musculus. Description: Acute toxicity in B10 mouse assessed reduction in body weight at 10 mg/day/20g body weight, sc for 14 days and measured on day 1. The data set is classed as organism-based. As to conditions: in vivo, 336 h. In short, it runs like this:
as §2

The nature of data set [8]: Stability in 100 mM phosphate buffer (pH 7.4) assessed as parent compound remaining at 200 uM measured after 6 hrs in absence of esterase by RP-HPLC and high-resolution mass spectrometry method.
For data set [9], the species on record is Mus musculus. As to the kind of experiment: Mutation read through activity at premature termination codon TGA-containing mouse dystrophin gene exon 23 nucleotide sequence expressed in African green monkey COS7 cells assessed as ratio of luciferase activity to beta-galactosidase activity at 200 uM after 48 hrs by dual luciferase reporter gene assay relative to control relative to in-frame control containing TGG. The data set is classed as cell-based.

Usually share remaining stands for the share of the starting amount still present when the sample was taken.

Structures are written as SMILES.

With `CN(CC(=O)O)NC(=O)C[C@H](CCCN)NC(=O)[C@@H](N)Cc1ccc(O)cc1`, in the data set listed under Mus musculus [1], the fold change (FC) amounted to 1.92.
As to `CC(C)C[C@H](N)C(=O)N[C@@H](CCCN)CC(=O)NN(C)CC(=O)OCc1ccccc1[N+](=O)[O-]`, the Activity result with COS-7 and in the data set on NHDF was “Non-Toxic” throughout. The fold change (FC) in the data set filed under Mus musculus [1] is 9.15.
In the case of `CC(C)C[C@H](O)C(=O)N[C@@H](CCCN)CC(=O)NN(C)CC(=O)O`, the fold change (FC) in the data set listed under Mus musculus [1] came to 1.33.
As to `NCC[C@H](O)C(=O)N[C@@H]1C[C@H](N)[C@@H](O[C@H]2O[C@H](CN)CC[C@H]2N)[C@H](O)[C@H]1O[C@H]1O[C@H](CO)[C@@H](O)[C@H](N)[C@H]1O` [ARBEKACIN], the “fold change (FC)” value in the data set on Mus musculus [2] is 1.94.
For `CC(C)C[C@H](N)C(=O)N[C@@H](CCCN)CC(=O)NN(C)CC(=O)O`, the Activity entry in the data set on COS-7 and with NHDF was “Non-Toxic” each time. Moreover, the figures for the fold change (FC) in the data set filed under Mus musculus [3], in the data set filed under Mus musculus [4] and in the data set filed under Mus musculus [1] were 1.11, 1.3 and 2.25 to 2.72, respectively.
`CC(C)C[C@H](N)C(=O)N[C@@H](CCCN)CC(=O)NN(C)CC(=O)OCc1ccccc1`: the Activity entry in the data set on COS-7 and with NHDF was “Non-Toxic” each time. Besides, the fold change (FC) in the data set filed under Mus musculus [1] was determined as 8.92.
As to `CN(CC(=O)O)NC(=O)C[C@H](N)C[C@@H](O)CN`, the fold change (FC) in the data set filed under Mus musculus [1] stood at 1.54.
With `COc1cccc(COC(=O)CN(C)NC(=O)C[C@H](CCCN)NC(=O)[C@@H](N)CC(C)C)c1`, the Activity result in the data set with COS-7 and in the data set on NHDF was “Non-Toxic” in each case. The fold change (FC) in the data set listed under Mus musculus [1] is 5.15.
Consider `CC(C)C[C@@H](N)C(=O)N[C@@H](CCCN)CC(=O)NN(C)CC(=O)O`, for which the fold change (FC) in the data set filed under Mus musculus [1] amounted to 1.3.
For `CN[C@@H]1[C@@H](O)[C@@H](O[C@H]2[C@H](O)[C@@H](O[C@H]3O[C@H]([C@H](C)O)[C@@H](O)[C@H](O)[C@H]3N)[C@H](N)C[C@@H]2N)OC[C@]1(C)O`, the Activity result in the data set on COS-7 and in the data set with NHDF was “Non-Toxic” in each case. The fold change (FC) in the data set listed under Mus musculus [1] amounted to 7.2.
As to `CC(C)C[C@H](N)C(=O)N[C@@H](CCCN)CC(=O)NN(C)CC(=O)OCc1cccc(Cl)c1`, the Activity result in the data set with COS-7 and with NHDF was “Non-Toxic” in each case. In the data set listed under Mus musculus [1], the fold change (FC) stood at 5.37.
Consider `CC(C)C[C@H](N)C(=O)N[C@@H](CCCN)CC(=O)NN(C)CC(=O)OCc1ccccc1Br`, for which the Activity result in the data set on COS-7 was “Non-Toxic”; in the data set with Mus musculus [5] it was “Non-Toxic”; in the data set listed under Mus musculus [6], “Dose-dependent effect”; in the data set with Mus musculus [7], “Toxic”; in the data set filed under Mus musculus [9] it was 2.69%; with NHDF, “Non-Toxic”. Further, the “fold change (FC)” value was 1.59 in the data set with Mus musculus [2], 1.22 in the data set filed under Mus musculus [3], 2.55 in the data set filed under Mus musculus [4] and 8.84 to 8.89 in the data set filed under Mus musculus [1]. Also, the Drug metabolism entry at Liver carboxylesterase is “Tde”. Besides, the fraction remaining at 6 h, 200 µM in data set [8] is 99%.
As to `CN(CC(=O)O)NC(=O)C[C@H](CCCN)NC(=O)[C@@H](N)Cc1ccccc1`, in the data set listed under Mus musculus [1], the fold change (FC) was determined as 2.13.
Turning to `CN(CC(=O)O)NC(=O)C[C@H](CCCN)NC(=O)CN`, in the data set filed under Mus musculus [1], the fold change (FC) was determined as 2.1.
As to `CC(C)[C@H](N)C(=O)N[C@@H](CCCN)CC(=O)NN(C)CC(=O)O`, the fold change (FC) in the data set listed under Mus musculus [1] worked out at 1.87.

Values taken from ChEMBL document CHEMBL4130526, “Structure-Activity Relationship Study of Leucyl-3-epi-deoxynegamycin for Potent Premature Termination Codon Readthrough” (ACS Med Chem Lett, 2017).
